Source: PMC3689578 (Integrative biology : quantitative biosciences from nano to …, 2012)
Where two headings read alike, the source gives them in different places.

Columns and labels:
thrombin [1] = target: T1, thrombin (Homo sapiens, UniProt P00734); assay: Determination of kcat/Km with thrombin; format: biochemical
In short: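 Thrombin at 50 nmol L−1 with seven substrate concentrations from 1 to 30 μmol L−1, sampled at 5, 15, 30 and 60 min. Reactions stopped with SDS sample buffer and run on tricine gels. Percent cleavage = (lower band − background)/(lower + upper band − 2×background), uncleaved-substrate value subtracted. Percent × starting concentration gives product. Velocity is the slope of the linear product-versus-time segment. Km and kcat come from the Lineweaver–Burke intercept and slope.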

thrombin [2] = target: T1, thrombin; assay: Enzyme cleavage by purified thrombin; format: biochemical
plasmin = plasmin (Homo sapiens, UniProt P00747); assay: Enzyme cleavage by plasmin; format: biochemical; settings: 5 μmol L^−1 peptide, 50 nmol L^−1 enzyme
plasmin, sequence (P00747 581-810 limits assumed, species assumed): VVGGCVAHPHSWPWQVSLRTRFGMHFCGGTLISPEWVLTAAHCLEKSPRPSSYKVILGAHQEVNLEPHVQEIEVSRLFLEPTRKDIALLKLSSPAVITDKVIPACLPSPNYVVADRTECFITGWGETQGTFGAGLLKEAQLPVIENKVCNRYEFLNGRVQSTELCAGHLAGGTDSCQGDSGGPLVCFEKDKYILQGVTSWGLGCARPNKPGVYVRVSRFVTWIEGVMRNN
plasmin, sequence (P00747 97-580 limits assumed, species assumed): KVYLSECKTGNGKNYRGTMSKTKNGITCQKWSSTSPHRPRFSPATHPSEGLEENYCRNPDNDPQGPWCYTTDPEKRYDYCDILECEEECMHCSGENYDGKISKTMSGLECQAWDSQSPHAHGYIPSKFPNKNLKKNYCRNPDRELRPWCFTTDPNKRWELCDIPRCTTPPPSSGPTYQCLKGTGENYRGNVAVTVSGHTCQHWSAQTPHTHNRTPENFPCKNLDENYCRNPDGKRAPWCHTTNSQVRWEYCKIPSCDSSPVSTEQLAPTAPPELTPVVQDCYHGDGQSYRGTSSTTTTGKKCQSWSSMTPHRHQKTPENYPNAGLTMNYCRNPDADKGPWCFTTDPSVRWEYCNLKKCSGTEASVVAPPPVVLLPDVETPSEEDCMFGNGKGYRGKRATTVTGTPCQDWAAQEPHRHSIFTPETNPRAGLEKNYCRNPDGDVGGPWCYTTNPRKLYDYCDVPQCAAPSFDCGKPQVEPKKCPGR

trypsin = assay: Enzyme cleavage by trypsin; format: biochemical; settings: 5 μmol L^−1 peptide, 50 nmol L^−1 enzyme
chymotrypsin = assay: Enzyme cleavage by chymotrypsin; format: biochemical; settings: 5 μmol L^−1 peptide, 50 nmol L^−1 enzyme
factor Xa = factor Xa (Bos taurus, UniProt P00743); assay: Enzyme cleavage by factor Xa; format: biochemical; settings: 5 μmol L^−1 peptide, 50 nmol L^−1 enzyme
factor Xa, sequence (P00743 234-492 limits assumed): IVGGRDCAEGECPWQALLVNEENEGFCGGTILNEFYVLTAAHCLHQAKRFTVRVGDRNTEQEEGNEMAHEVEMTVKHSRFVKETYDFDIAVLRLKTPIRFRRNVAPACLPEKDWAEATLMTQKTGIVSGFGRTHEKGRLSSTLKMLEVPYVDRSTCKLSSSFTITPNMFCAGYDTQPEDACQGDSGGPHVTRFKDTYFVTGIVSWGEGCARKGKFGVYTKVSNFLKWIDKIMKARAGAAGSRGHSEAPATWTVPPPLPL
factor Xa, sequence (P00743 41-180 limits assumed): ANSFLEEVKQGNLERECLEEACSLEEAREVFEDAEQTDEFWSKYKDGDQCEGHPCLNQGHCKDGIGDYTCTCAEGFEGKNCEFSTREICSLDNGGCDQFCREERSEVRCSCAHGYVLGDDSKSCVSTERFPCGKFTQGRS

factor VIIa = target: T2, factor VIIa (Homo sapiens, UniProt P08709); assay: Enzyme cleavage by factor VIIa; format: biochemical; settings: 5 μmol L^−1 peptide, 50 nmol L^−1 enzyme
T2 sequence (P08709 213-466 limits assumed): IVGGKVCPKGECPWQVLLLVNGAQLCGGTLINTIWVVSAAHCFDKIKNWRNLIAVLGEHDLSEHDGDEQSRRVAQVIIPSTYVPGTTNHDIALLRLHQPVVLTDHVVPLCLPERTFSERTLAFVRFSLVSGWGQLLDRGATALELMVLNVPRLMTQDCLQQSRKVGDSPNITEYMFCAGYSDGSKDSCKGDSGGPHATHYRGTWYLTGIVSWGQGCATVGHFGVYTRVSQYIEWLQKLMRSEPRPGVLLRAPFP
T2 sequence (P08709 61-212 limits assumed): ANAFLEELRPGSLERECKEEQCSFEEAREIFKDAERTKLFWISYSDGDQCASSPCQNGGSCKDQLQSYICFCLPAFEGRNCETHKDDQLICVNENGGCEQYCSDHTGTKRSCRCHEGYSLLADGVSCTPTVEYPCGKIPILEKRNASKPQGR

factor XIa = factor XIa (Homo sapiens, UniProt P03951); assay: Enzyme cleavage by factor XIa; format: biochemical; settings: 5 μmol L^−1 peptide, 50 nmol L^−1 enzyme
factor XIa, sequence (P03951 388-625 limits assumed): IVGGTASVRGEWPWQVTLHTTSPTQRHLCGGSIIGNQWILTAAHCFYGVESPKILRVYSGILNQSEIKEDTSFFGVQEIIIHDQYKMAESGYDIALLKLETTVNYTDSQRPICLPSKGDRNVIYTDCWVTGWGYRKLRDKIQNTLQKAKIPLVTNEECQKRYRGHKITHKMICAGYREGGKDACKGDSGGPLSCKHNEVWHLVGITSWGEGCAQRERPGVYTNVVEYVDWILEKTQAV
factor XIa, sequence (P03951 19-387 limits assumed): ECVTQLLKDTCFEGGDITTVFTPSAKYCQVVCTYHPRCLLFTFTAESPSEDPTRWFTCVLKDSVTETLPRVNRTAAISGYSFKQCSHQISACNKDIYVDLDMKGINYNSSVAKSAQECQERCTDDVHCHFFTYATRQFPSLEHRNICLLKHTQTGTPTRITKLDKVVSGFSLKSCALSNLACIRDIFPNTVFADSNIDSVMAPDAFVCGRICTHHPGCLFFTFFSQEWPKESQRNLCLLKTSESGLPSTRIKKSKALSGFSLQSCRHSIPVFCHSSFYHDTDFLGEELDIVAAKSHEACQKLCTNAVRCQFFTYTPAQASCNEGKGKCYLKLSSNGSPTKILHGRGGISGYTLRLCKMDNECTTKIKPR

factor XIIa = target: T3, factor XIIa (Homo sapiens, UniProt P00748); assay: Enzyme cleavage by factor XIIa; format: biochemical; settings: 5 μmol L^−1 peptide, 50 nmol L^−1 enzyme
T3 sequence (P00748 373-615 limits assumed): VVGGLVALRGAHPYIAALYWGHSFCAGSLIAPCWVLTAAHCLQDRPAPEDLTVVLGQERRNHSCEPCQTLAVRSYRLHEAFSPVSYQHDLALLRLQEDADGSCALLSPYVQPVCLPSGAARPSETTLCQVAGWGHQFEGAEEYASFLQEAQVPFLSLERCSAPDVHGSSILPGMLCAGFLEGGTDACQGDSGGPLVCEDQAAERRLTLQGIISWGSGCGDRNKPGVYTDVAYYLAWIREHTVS

cathepsin G = target: T4, cathepsin G (Homo sapiens, UniProt P08311); assay: Enzyme cleavage by cathepsin G; format: biochemical; settings: 5 μmol L^−1 peptide, 50 nmol L^−1 enzyme
T4 sequence (P08311 21-255): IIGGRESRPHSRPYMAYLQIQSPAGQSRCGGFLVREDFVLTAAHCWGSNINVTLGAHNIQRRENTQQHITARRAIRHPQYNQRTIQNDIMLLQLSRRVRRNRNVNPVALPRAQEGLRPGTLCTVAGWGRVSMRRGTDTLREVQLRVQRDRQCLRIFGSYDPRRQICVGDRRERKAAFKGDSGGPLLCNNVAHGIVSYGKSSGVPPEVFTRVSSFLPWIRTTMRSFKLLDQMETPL

neutrophil elastase = target: T5, neutrophil elastase (Homo sapiens, UniProt P08246); assay: Enzyme cleavage by neutrophil elastase; format: biochemical; settings: 5 μmol L^−1 peptide, 50 nmol L^−1 enzyme
T5 sequence (P08246 30-267): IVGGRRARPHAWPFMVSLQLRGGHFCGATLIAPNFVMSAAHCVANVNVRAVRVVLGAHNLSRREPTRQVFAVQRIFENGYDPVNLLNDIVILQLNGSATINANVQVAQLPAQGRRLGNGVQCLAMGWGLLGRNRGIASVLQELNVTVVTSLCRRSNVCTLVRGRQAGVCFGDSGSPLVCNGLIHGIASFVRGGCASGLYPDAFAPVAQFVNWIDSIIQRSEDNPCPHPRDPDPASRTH

[3] = target: activated protein C (APC) (Homo sapiens, UniProt P04070); assay: Enzyme cleavage by activated protein C; format: biochemical; settings: 5 μmol L^−1 peptide, 50 nmol L^−1 enzyme
activated protein C (APC), sequence (P04070 212-461 limits assumed): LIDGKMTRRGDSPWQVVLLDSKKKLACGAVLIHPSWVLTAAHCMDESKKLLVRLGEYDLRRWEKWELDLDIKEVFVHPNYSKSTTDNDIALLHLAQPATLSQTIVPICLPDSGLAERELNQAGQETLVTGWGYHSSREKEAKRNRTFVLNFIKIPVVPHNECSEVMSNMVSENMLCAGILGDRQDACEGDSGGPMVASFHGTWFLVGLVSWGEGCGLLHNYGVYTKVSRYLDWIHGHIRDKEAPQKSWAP
activated protein C (APC), sequence (P04070 43-197 limits assumed): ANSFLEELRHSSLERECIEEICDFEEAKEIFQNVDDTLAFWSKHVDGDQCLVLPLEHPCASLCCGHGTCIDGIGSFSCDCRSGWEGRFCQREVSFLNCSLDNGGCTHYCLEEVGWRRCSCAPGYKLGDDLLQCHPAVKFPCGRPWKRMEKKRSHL

[4] = tested on: clots at the end of the amputated tail tips; assay: In vivo clot imaging after tail amputation; parameters: species or system wildtype FVB mice; settings: 10 nanomoles iv, 24 hours, p = 0.045
In short: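 Wildtype FVB mouse tails clipped 2.5 mm from the tip. 20 min later, 10 nanomoles cleavable or control probe given i.v. At 24 h, under ketamine/midazolam (80, 5 mg kg−1), tail-tip clots imaged by fluorescence dissecting microscope (ex 620/60, em 700/75). Intensity quantified from images.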

[5] = parameters: species or system mice; settings: mouse, in vivo, iv
atherosclerotic plaques [6] = assay: Aorta and plaque fluorescence sorted by histologic group; format: in vivo, mice
atherosclerotic plaques [7] = assay: Distribution of fluorescence within sectioned plaques; format: in vivo, LDLR−/− mice; settings: 15 plaques, n = 5 mice, p = 0.023 paired t-test
human atheromas = assay: Ex vivo incubation of human carotid endarterectomy specimens
In short: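 Fresh carotid endarterectomy specimens from five patients, held on ice, embedded in 0.5% agarose, cut into 2 mm slices. Slices from the same specimen incubated 1 h in 10 μmol L−1 Cy5-labelled cleavable or control probe; two sections also with 110 or 220 μmol L−1 argatroban. Fluorescence measured on cryosections, background-subtracted. Slices homogenised in SDS sample buffer, centrifuged, supernatant run on gel. Paired t-test.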

atherosclerotic plaques [8] = assay: Imaging of carotid plaques after co-injection of two probes; format: in vivo, LDLR−/− mice; settings: rhodamine-labelled DPRSFL–ACPP, two animals
In short: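 LDLR−/− mice (C57BL/6 background) fed 0.5% cholesterol diet for 1–2 years, given rhodamine-labelled test probe plus Cy5-labelled MMP-cleavable probe intravenously. At 6 h, under anaesthesia, the carotid was exposed and imaged by fluorescence dissecting microscope. Carotid bifurcation and aortic arch imaged postmortem (rhodamine ex 560/25, em 607/36; Cy5 ex 620/60, em 700/75). Tissue then frozen for histology.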

Active thrombin in serum [9] = target: T6, Active thrombin in serum (Mus musculus, UniProt P19221)
Active thrombin in serum [10] = target: T6, Active thrombin in serum; assay: biochemical; settings: read-out: inhibition of DPRSFL–ACPP proteolysis by serum
thrombin [11] = target: T1, thrombin; settings: thrombin activity on native receptor; cited from earlier work
[12] = 50 nmol L^−1 thrombin, 1 to 30 μmol L^−1 peptide, 5-60 min, gel read-out

“Suc-e8-O-DPRSFL-r9-c(Cy5 or rhodamine)-CONH2 [DPRSFL–ACPP]” showed a Km (thrombin [1]; [12]) of 15 µM, a kcat (thrombin [1]; [12]) of 0.3 s⁻¹ and a kcat/Km (thrombin [1]; from kcat and Km) of 21000 M⁻¹ s⁻¹. The “cleavage by purified thrombin” value (thrombin [2]; 5 μmol L^−1 peptide, 50 nM thrombin, 20 min, 37 °C, triplicate) was “efficiently cleaved”, the cleavage by plasmin (plasmin) was “able to cleave” and the cleavage by trypsin (trypsin) was “able to cleave”. The cleavage by chymotrypsin (chymotrypsin) was “able to cleave”, the “cleavage by factor Xa” value (factor Xa) was “able to cleave” and the “cleavage by factor VIIa” value (factor VIIa) was “no cleavage”. The “cleavage by factor XIa” value (factor XIa) was “no cleavage”, the “cleavage by factor XIIa” value (factor XIIa) was “no cleavage” and the “cleavage by cathepsin G” value (cathepsin G) was “no cleavage”. For the same molecule, the “cleavage by neutrophil elastase” value (neutrophil elastase) was “no cleavage”, the “cleavage by APC” value [3] was “no cleavage” and the “fold increase in clot fluorescence intensity compared to mPEG–ACPP” value [4] was 2.4 fold. For the same molecule, the whole blood half-life [5] was 17 ± 5 min, the “fluorescence intensity of individual plaques, Group 2” value (atherosclerotic plaques [6]; n = 3, p = 0.007 vs Group 1) was 43.7 ± 7.5 and the “whole aorta fluorescence per pixel, Group 2 (more advanced plaques)” value (atherosclerotic plaques [6]; n = 4, p = 0.02 vs Group 1) was 24.4 ± 3.6. The “fluorescence intensity of individual plaques, Group 1” value (atherosclerotic plaques [6]; n = 11) was 17.0 ± 9.3, the “whole aorta fluorescence per pixel, Group 1 (less advanced plaques)” value (atherosclerotic plaques [6]; n=12) was 7.8 ± 3.0 and the “uptake in hypocellular (DAPI poor) region versus cellular rich exterior” value (atherosclerotic plaques [7]) was “statistically greater”. The “greater cleavage product retained compared to control ACPP” value (human atheromas; freshly resected human atheromas bathed in probe) was 63%, the “cleavage by human atheromas (gel electrophoresis of homogenates)” value (human atheromas; slices homogenized in SDS sample buffer after incubation) was “cleaved” and the “uptake relative to co-injected Cy5–PLGLAG–ACPP within the same plaques” value (atherosclerotic plaques [8]) was “much higher”. The cleavage by serum (Active thrombin in serum [9]) was “rapidly cleaved”.

In the case of `CC1CNc2c(cccc2S(=O)(=O)N[C@@H](CCCNC(=N)N)C(=O)N2CC[C@@H](C)C[C@@H]2C(=O)O)C1` (some centres unmarked) [argatroban, reference compound], the inhibition at 4 µg/mL (thrombin [2]; read-out: inhibition of DPRSFL–ACPP cleavage by thrombin) is reported as greater than 90%, the “reduction in fluorescence intensity relative to DPRSFL–ACPP alone” value (human atheromas; 110 or 220 μmol L^−1 argatroban, two atheroma specimens) is reported as 76.6 ± 13.4% and the inhibition at 4 µg/mL (Active thrombin in serum [10]) is reported as greater than 90%.

B1: native PAR-1 receptor: native proteinase activated receptor 1, thrombin substrate (protein, UniProt P25116 42-425, looked up)
Proteinase-activated receptor …: SFLLRNPNDKYEPFWEDEEKNESGLTEYRLVSINKSSPLQKQLPAFISEDASGYLTSSWLTLFVPSVYTGVFVVSLPLNIMAIVVFILKMKVKKPAVVYMLHLATADVLFVSVLPFKISYYFSGSDWQFGSELCRFVTAAFYCNMYASILLMTVISIDRFLAVVYPMQSLSWRTLGRASFTCLAIWALAIAGVVPLLLKEQTIQVPGLNITTCHDVLNETLLEGYYAYYFSAFSAVFFFVPLIISTVCYVSIIRCLSSSAVANRSKKSRALFLSAAVFCIFIICFGPTNVLLIAHYSFLSHTSTTEAAYFAYLLCVCVSSISCCIDPLIYYYASSECQRYVYSILCCKESSDPSSYNSSGQLMASKMDTCSSNLNNSIYKKLLT
For B1, the kcat/Km (thrombin [11]) is given as 7.6e+06 M⁻¹ s⁻¹.
